Results gathered from unrelated publications.
Each line is one published result; the experiments were not run side by side.
Target: Calcium/calmodulin-dependent protein kinase kinase 2 (CAMKK2, Homo sapiens, UniProt Q96RR4)

Compound	observed	method	tested at	remaining binding [%]
COc1cccc(CNC(=O)c2nc3scc(COCc4ccc(C(=O)O)cc4)c3c(=O)[nH]2)c1	cell-free assay	competition with immobilised ligand	1 µM	100
CCN1CCN(Cc2ccc(C(=O)Nc3ccc(C)c(Oc4ccc5c(c4)CC(=O)N5)c3)cc2C(F)(F)F)CC1	binding	competition with immobilised ligand	1 µM	96
CC(C)CC(=O)N1CCc2nc(-c3ccc(Br)cc3)nc(N(C)Cc3ccccc3)c2C1	cell-free assay	competition with immobilised ligand	0.1 µM	100
CN(C)c1ncc(F)c(-c2cnn3ncccc23)n1	binding		1 µM	86
COc1ncc2cc3ccccc3nc2c1C#N	cell-free assay	competition with immobilised ligand	5 µM	96
C[C@@H](c1cccc(C#N)c1)n1cc(Cl)cc(C(N)=O)c1=N	cell-free assay	competition with immobilised ligand	1 µM	100
Cc1cnc(Nc2ccc(C(=O)N3CCC(N4CCCC4)CC3)cc2)nc1-c1cc2ccccc2s1	binding	competition with immobilised ligand	1 µM	81
C[C@H]1CCN(c2nccc(-c3cnn4ncccc34)n2)C1	binding		1 µM	74
O=C(NCCCN1CCOCC1)c1ccc(Nc2nccc(-c3cc4ccccc4s3)n2)cc1	binding	competition with immobilised ligand	1 µM	81
Cc1cnn2ncc(-c3ccnc(N(C)C)n3)c2c1	binding		1 µM	63
COc1cnc(Nc2cccc(S(N)(=O)=O)c2)nc1N1CCN(c2ccccc2)CC1	binding	competition with immobilised ligand	1 µM	92
CCC(=N\O)/C(C)=C/c1ccc(F)cc1	cell-free assay	competition with immobilised ligand	1 µM	98
CC1CCCN1c1nccc(-c2cnn3ncccc23)n1 (centres unmarked)	binding		1 µM	100
C[C@@H](c1ccc(-n2cnc3c(N)ncnc32)cc1)N1CCc2nn(C)c(Cc3ccccc3)c2C1=O	binding	competition with immobilised ligand	0.1 µM	94
O=C(Nc1c[nH]nc1C(=O)NC1CCNCC1)c1cc(F)cc(F)c1	binding	competition with immobilised ligand	1 µM	91
N[C@@H]1CCN(c2nccc(-c3cnn4ncccc34)n2)C1	binding		1 µM	100
CO[C@@H](C)c1c(Nc2ccc([C@H](N(C)C(=O)C3CCS(=O)(=O)CC3)C(F)(F)F)cc2)cnc2cc(Cl)nn12	cell-free assay	competition with immobilised ligand	1 µM	80
COc1cnc(Nc2cccc(S(N)(=O)=O)c2)nc1N1CCN(c2ccccc2)C(=O)C1	binding	competition with immobilised ligand	1 µM	100
CN(C)c1nccc(-c2cnn3ncccc23)n1	binding		1 µM	82
CO[C@H]1CC[C@H](CNc2ccc(S(=O)(=O)NC(=O)c3ccc(N4CCN(CC5=C(c6ccc(Cl)cc6)CC(C)(C)CC5)CC4)cc3Oc3cnc4[nH]ccc4c3)cc2[N+](=O)[O-])CC1	cell-free assay	competition with immobilised ligand	1 µM	81
